What was measured:
Type in all cases: functional
Mus musculus [1] = experiment: Compound was evaluated for the antinociceptive response after intravenous administration using hot-plat test (55+/-1 degree Celsius) in mice (for jump latency time) at the dose of 0.75*10e-6 mol/mice and 0.46*10e-6 mol/mice respectively
Method in brief: (§1)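 Mice on a hot plate held at 55 ± 0.5 °C inside a glass cylinder, tested 15 min after iv dosing. Read-out was latency to jump, with a 240 s cutoff. % analgesia = (test − control latency)/(cutoff − control latency) × 100. Groups compared by ANOVA followed by Dunnett's t test.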

Mus musculus [2] = experiment: Compound was evaluated for the percentage of analgesic effect in mice at the time of 15 min after intravenous administration of dose 0.75*10e-6 mol/mice and 0.46*10e-6 mol/mice respectively; method in brief: as §1
Mus musculus [3] = experiment: Compound (20 mg/kg) was evaluated for the percentage of analgesic effect in mice at the time of 15 min after intravenous administration of dose 0.57*10e-6 mol/mouse; method in brief: as §1
Mus musculus [4] = experiment: Compound (20 mg/kg) was evaluated for the antinociceptive response after intravenous administration using hot-plat test (55+/-1 degree Celsius) in mice(for jump latency time) at the dose of 0.57*10e-6 mol/mouse; method in brief: as §1
Mus musculus [5] = experiment: Compound was evaluated for the antinociceptive response after intravenous administration using hot-plat test (55+/-1 degree Celsius) in mice (for jump latency time) at the dose of 5 mg/kg; method in brief: as §1
Mus musculus [6] = experiment: Compound was evaluated for the antinociceptive response after intravenous administration using hot-plat test (55+/-1 degree Celsius) in mice (for jump latency time) at the dose of 0 mg/kg; method in brief: as §1
Mus musculus [7] = experiment: Compound was evaluated for the percentage of analgesic effect in mice at the time of 15 min after intravenous administration of dose 10 mg/kg; method in brief: as §1
Mus musculus [8] = experiment: Compound was evaluated for the antinociceptive response after intravenous administration using hot-plat test (55+/-1 degree Celsius) in mice (for jump latency time) at the dose of 10 mg/kg; method in brief: as §1
Mus musculus [9] = experiment: Compound was evaluated for the percentage of analgesic effect in mice at the time of 15 min after intravenous administration of dose 5 mg/kg; method in brief: as §1
Mus musculus [10] = experiment: Compound was evaluated for the antinociceptive response after intravenous administration using hot-plat test (55+/-1 degree Celsius) in mice (for jump latency time) at the dose of 1 mg/kg; method in brief: as §1
Mus musculus [11] = experiment: Compound was evaluated for the percentage of analgesic effect in mice at the time of 15 min after intravenous administration of dose 1 mg/kg; method in brief: as §1

| SMILES | Jump latency time (Mus musculus [5]) [s] | Jump latency time (Mus musculus [6]) [s] | Analgesia (Mus musculus [7]) [%] | Jump latency time (Mus musculus [8]) [s] | other results |
| --- | --- | --- | --- | --- | --- |
| CSCCC(N)CSSCC(N)CCSC.O=C(NC(Cc1ccccc1)C(=O)OCc1ccccc1)C(CSSCC(Cc1ccccc1)C(=O)NC(Cc1ccccc1)C(=O)OCc1ccccc1)Cc1ccccc1 (stereo not given) | – | – | – | – | Jump latency time (Mus musculus [1]): 126 s; Analgesia (Mus musculus [2]): 32.2% |
| CSCCC(N)CSSCC(Cc1ccccc1)C(=O)NC(Cc1ccccc1)C(=O)OCc1ccccc1 (stereo not given) | – | – | – | – | Analgesia (Mus musculus [3]): 92.1%; Jump latency time (Mus musculus [4]): 236 s |
| N[C@H](CSC(=O)CCC(=O)SCC(Cc1ccccc1)C(=O)NCC(=O)OCc1ccccc1)Cc1ccccc1 (stereo not given in full) | 46.5 | 48.7 | 12 | 71.7 | – |
| CC(=O)SCC(Cc1ccccc1)C(=O)NCC(=O)SC[C@@H](N)Cc1ccccc1 (stereo not given in full) | 80.4 | 56.7 | 63 | 143 | Analgesia (Mus musculus [9]): 13%; Jump latency time (Mus musculus [10]): 74.1 s; Analgesia (Mus musculus [11]): 9% |
